Screening data deposited in PubChem BioAssay by SRMLSC.
bCat KO growth – primary screen for growth suppressors in beta-catenin knockout HCT116 cells (colon tumor, human). HCT116 beta-catenin knockout viability, CellTiter-Glo, 60 h; hits give low values. viability, % at 10 µM. actives 1.5% (n = 140,000);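 active = viability at or under a set limit, the compound median less 4 SD, cut at about 6% in these data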
HUVEC inhibit – inhibitors of HUVEC proliferation, primary screen, cell-based, 384-well | AID 648, 2007 | CellTiter-Glo luminescence, 72 h; hits give low values | actives 1.1% (n = 86,000) | viability, % at 10 µM (by protocol);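 active = viability at or below 30%; inactive = viability above 30%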
Lung fibro prol – antiproliferative effect on LL 47 fibroblasts – human, LL 47 cells, CellTiter-Glo luminescence, primary screen | actives 1.1% (n = 85,000) | viability, % at 10 µM | LL 47 human lung fibroblast viability, ATP luminescence; hits give low values;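 active = viability at or below 50% in the single dose screen; inactive = viability above 50%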;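 note: compound exposure lasted 72 h before the ATP readout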
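material = human LL 47 lung fibroblast cells | dosing = compounds added from tenfold dosing solution, 0.1% DMSO final | timing = overnight cell rest, 72 h compound treatment at 37 °C | measured by = CellTiter-Glo luminescence measuring cellular ATP | evaluation = % viability versus median cells-only luminescence | control set = cell-only wells, no compound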
H69AR growth 86K – proliferation blockers of H69AR lung cancer cells, primary screen, cell-based, human, 86K library; actives 6% (n = 85,000); AID 598, 2007; viability, % at 10 µM; H69AR lung tumor viability, ATP luminescence, 72 h; hits give low values;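 active = viability at or below 40%; inactive = viability above 40%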;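 note: multidrug resistant small cell line overexpressing MRP-1 efflux transporter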
PTEN del growth – growth suppression of PTEN-null HCT116, primary screen, cell-based, CellTiter-Glo; viability, % at 10 µM; actives 1.2% (n = 140,000); AID 827, 2007; HCT116 PTEN-null viability, 60 h; hits give low values;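 active = viability at or below a set limit, 4 SD under the median of all tested compounds, cut at about 3.7% in these data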;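 note: PTEN knockout HCT116 line with beta catenin targeted HCT116 as companion control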
Of the large screens only hits and unclear results are named; the others gave an inactive call. The full list was thinned out, with hits kept by preference.

Cc1cccc(-n2c(N)cc(=O)nc2SCC(=O)Nc2nnc(C)s2)c1	none
CCCCNCc1cc(Br)c(OCc2cccs2)c(OC)c1	bCat KO growth 1.4, PTEN del growth 1.3 (no result: HUVEC inhibit, Lung fibro prol, H69AR growth 86K)
Cc1cc(C)nc(/N=C(\N)Nc2ccc(F)c([N+](=O)[O-])c2)n1	none (no result: HUVEC inhibit, Lung fibro prol, H69AR growth 86K)
COC(=O)CSC1=C(C#N)C(c2ccccc2)CC(=O)N1 (stereo not given)	none
O=C(Nc1ccccc1C(=O)N1CCN(Cc2ccccc2)CC1)c1ccccn1	none
Cc1onc(-c2c(F)cccc2Cl)c1C(=O)OCC(=O)NC(c1ccccc1)c1ccccc1	none (no result: HUVEC inhibit, Lung fibro prol, H69AR growth 86K)
Cc1n[nH]c(C)c1N1C(=O)c2cccc3c(Br)ccc(c23)C1=O	bCat KO growth 4.8
COC(=O)CSC1=C(C#N)C(=O)NC(c2ccccc2)S1 (stereo not given)	HUVEC inhibit 28, Lung fibro prol 7.4, H69AR growth 86K 1.3
COC(=O)c1cc(=O)n(Cc2ccco2)c(=Nc2ccc(F)c(Cl)c2)s1	bCat KO growth 1.6, HUVEC inhibit 3.1, Lung fibro prol 7.9, H69AR growth 86K 1.5
CCN(CC)c1ccc(C(=O)OCC(=O)Nc2ccccc2-c2ccccc2)cc1	none (no result: HUVEC inhibit, Lung fibro prol, H69AR growth 86K)
Cc1cc(C2=CC(C)(c3cc(C)oc3C)Nc3nc(C(F)(F)F)nn32)c(C)o1 (stereo not given)	H69AR growth 86K 3.2
COc1cc2[nH]c(=O)n(CCCCCC(=O)NCCc3c[nH]c4ccccc34)c(=O)c2cc1OC	none
CCOc1ccc(Br)cc1S(=O)(=O)Nc1nc(CN2CCOCC2)nc2sc(C)c(C)c12	H69AR growth 86K 34
COCCNC(=O)/C(C#N)=C1\N=C(N)c2ccccc21	none (no result: HUVEC inhibit, Lung fibro prol, H69AR growth 86K)
CCC(CC)c1nnc(NC(=O)c2c(C)nn(Cc3ccccc3Cl)c2C)s1	none
O=S(=O)(c1ccc(F)cc1)N(CCO)CC(O)Cn1c2ccccc2c2ccccc21 (stereo not given)	H69AR growth 86K 13
Cc1cc(C=O)c(C)n1-c1ccc(Oc2ccc([N+](=O)[O-])cn2)cc1	none (no result: HUVEC inhibit, Lung fibro prol, H69AR growth 86K)
CCn1c(=O)cc(SCC(=O)Nc2ccc(Cl)cc2)c2ccccc21	H69AR growth 86K 17
CCOC(=O)CSc1nc2sc3c(c2c(=O)[nH]1)CC(C)(CC)OC3 (stereo not given)	none
Cc1ccc2oc(=O)c3cnn(CC(=O)Nc4ccccc4N4CCN(C)CC4)c3c2c1	HUVEC inhibit 2.1, Lung fibro prol 47
CC(=O)Oc1c(C)cc(Cl)cc1C(=O)Nc1ccc([N+](=O)[O-])cc1Cl	bCat KO growth 1.1, PTEN del growth 1.8 (no result: HUVEC inhibit, Lung fibro prol, H69AR growth 86K)
Cc1nc(CCN2C(=O)c3ccccc3C2=O)cs1	none (no result: HUVEC inhibit, Lung fibro prol, H69AR growth 86K)
COc1ccc(CNC(=O)C(C#N)c2nc3ccccc3nc2N2CCCC2)cc1 (stereo not given)	H69AR growth 86K 33.8
CS(=O)(=O)c1ccc2nc(NC(=O)CCC(=O)c3cccs3)sc2c1	H69AR growth 86K 39.6
O=C(CCN1CCOCC1)c1ccccc1	bCat KO growth 1.2, PTEN del growth 1.0
NS(=O)(=O)c1ccc(CCNc2nc(CN3CCOCC3)nc3sc4c(c23)CCC4)cc1	H69AR growth 86K 16 (no result: bCat KO growth, PTEN del growth)
CCOC(=O)c1sc(=NC(=O)c2cc(OC)c(OC)c(OC)c2)n(C)c1C	H69AR growth 86K 11
O=Cc1c(Sc2ccccc2)nc2ccccn2c1=O	H69AR growth 86K 2.6
O=[N+]([O-])c1ccc(/C=N/Nc2nc(-c3ccccc3)c3cc(Br)ccc3n2)o1	bCat KO growth 1.7, PTEN del growth 1.4 (no result: HUVEC inhibit, Lung fibro prol, H69AR growth 86K)
Cc1nn(C)cc1C=NCCOCc1ccccc1	none
CN(C)c1ccc(N/C=C/C(=O)c2ccc(F)cc2)cc1	H69AR growth 86K 34.8
CCOc1ccc(-c2nc(N)ncc2Oc2cccc(OC)c2)c(O)c1	H69AR growth 86K 14
CCOC(=O)C1C(=O)C=C(c2cccc(NS(C)(=O)=O)c2)CC1c1ccco1 (stereo not given)	H69AR growth 86K 37.0
Cc1ccc(S(=O)(=O)Cc2ccc(C(=O)N3CCN(c4cc(C)ccc4C)CC3)o2)cc1	H69AR growth 86K 17
Oc1ccccc1CN1CCC(C(O)(c2ccccc2)c2ccccc2)CC1	none (no result: HUVEC inhibit, Lung fibro prol, H69AR growth 86K)
COc1ccccc1-n1c(N)c(C(=O)NCC2CCCO2)c2nc3ccccc3nc21 (stereo not given)	none
Cc1ccc2nc3c(cc2c1)c(NC(=O)c1ccccn1)nn3CC(C)C	none
Cc1nc(NCCc2ccc(S(N)(=O)=O)cc2)c2c3c(sc2n1)CCC3	none (no result: HUVEC inhibit, Lung fibro prol, H69AR growth 86K)
CC1(C)NC(=O)N(CCOCCOc2ccc3ccccc3c2Br)C1=O	H69AR growth 86K 33
CCOc1ccccc1C(=O)Nc1ccc2nc(N3CCN(c4ncccn4)CC3)cc(C)c2c1	HUVEC inhibit 6.2, H69AR growth 86K 0.5 (no result: bCat KO growth, PTEN del growth)
O=C(Nc1ccc(N2CCCCC2)cc1)c1cncc(Br)c1	none
CCOc1cccc2cc(-c3csc(NC(=O)CCC(=O)N4CCN(C)CC4)n3)c(=O)oc12	H69AR growth 86K 33 (no result: bCat KO growth, PTEN del growth)
CC(C)(C)NC(=O)COC(=O)c1cc(F)c(F)cc1Cl	none (no result: HUVEC inhibit, Lung fibro prol, H69AR growth 86K)
COc1ccc(-c2nc3c4c(ncn3n2)-c2ccccc2CC42CCCC2)cc1	none (no result: HUVEC inhibit, Lung fibro prol, H69AR growth 86K)
O=c1cc(Nc2ccc3c(c2)OCO3)[nH]c(=O)n1-c1ccc(Br)cc1	H69AR growth 86K 35
CC(=O)N1CCc2cc(S(=O)(=O)N3c4ccccc4CC3C)ccc21 (stereo not given)	H69AR growth 86K 20
COc1ccc(-n2cccc2/C=C/[N+](=O)[O-])cc1	bCat KO growth 2.2, PTEN del growth 2.8 (no result: HUVEC inhibit, Lung fibro prol, H69AR growth 86K)
CCN(CC)CCNC(=O)c1nn(-c2ccc(C)cc2)c(=O)c2c1c1ccccc1n2C	HUVEC inhibit 19.8
COc1ccc(C2C(C(=O)c3ccccc3)=C(C)Nc3nc4ccccc4n32)cc1OC (stereo not given)	none (no result: HUVEC inhibit, Lung fibro prol, H69AR growth 86K)
COc1ccc(-c2[nH]ncc2-c2ccc3c(c2)OCCO3)c(O)c1	none (no result: HUVEC inhibit, Lung fibro prol, H69AR growth 86K)
CCOc1ccc(N(CCC#N)S(=O)(=O)c2ccc(OC)cc2)cc1	H69AR growth 86K 20.9
COc1cc2[nH]c(=O)n(CCC(=O)N3CCN(c4cccc(C)c4C)CC3)c(=O)c2cc1OC	H69AR growth 86K 2.4
CCn1c(Sc2nc(C)nc3scc(-c4cccs4)c23)n[nH]c1=O	H69AR growth 86K 2.8
CCn1c(SCC(=O)Nc2ccccc2C(=O)OC)nnc1-c1cccc(C)c1	none
Cc1nn(C/C(C#N)=N\O)c(C)[n+]1N	none
O=C(NNc1nc2ccc(Cl)cc2s1)c1cc(-c2cccs2)nc2ccccc12	bCat KO growth 4.2, PTEN del growth 3.7 (no result: HUVEC inhibit, Lung fibro prol, H69AR growth 86K)
O=C(CN1CCCN(S(=O)(=O)c2ccc(Br)cc2)CC1)Nc1ccc2c(c1)OCO2	H69AR growth 86K 12
CC1=C(C)CS(=O)N(S(=O)(=O)c2ccc(Cl)cc2)C1 (stereo not given)	Lung fibro prol 47
CCOc1cccc2cc(C(=O)Nc3nccs3)c(=O)oc12	none (no result: HUVEC inhibit, Lung fibro prol, H69AR growth 86K)
C=CCc1ccc(OCC(O)CN2CCC(Cc3ccccc3)CC2)c(OC)c1 (stereo not given)	HUVEC inhibit 14, H69AR growth 86K 21
COc1ccc(NC(=O)CCc2ccccc2)cc1NC(=O)c1ccco1	H69AR growth 86K 36
